Results as given in article PMC2828495 (Bioorganic & medicinal chemistry, 2010).

Experiments:
EcSecA = EcSecA (Escherichia coli, UniProt P10408); experiment: Whole EcSecA ATPase inhibition; assay type: biochemical, E. coli
Summary of the method: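 Full-length E. coli SecA was over-expressed from pT7-SecA and purified. Each reaction held 5 µg SecA, 2 mM ATP, 50 mM Tris-HCl pH 7.6, 20 mM KCl, 20 mM NH4Cl, 1 mM DTT, 2 mM Mg(OAc)2 and 10% DMSO, run at 40 °C for 40 min. Malachite green, then 34% citric acid, was added; after 40 min at room temperature A660 gave Pi. Activity was expressed as % of no-compound control, at least in triplicate, with IC50 from inhibition curves.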

leaky mutant NR698 = experiment: Antimicrobial test; assay type: cell-based, E. coli; details: Figure 8
Summary of the method: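 E. coli NR698 (MC4100 imp4213), a strain with increased outer-membrane permeability. Log-phase cells at OD600 ~0.5 to 1.0 were diluted to OD600 0.05 and test compound (dissolved in DMSO) was added. Cultures containing 5% DMSO final were shaken at 37 °C, 1050 rpm, for 10 to 12 h. MIC was then determined.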

[1] = system: wild type E. coli strain MC4100; experiment: Antimicrobial test; assay type: cell-based; details: Figure 8
EcN68 SecA = EcN68 SecA (Escherichia coli, UniProt P10408); experiment: EcN68 SecA ATPase inhibition; assay type: biochemical, E. coli
EcN68 SecA, sequence (P10408 1-610): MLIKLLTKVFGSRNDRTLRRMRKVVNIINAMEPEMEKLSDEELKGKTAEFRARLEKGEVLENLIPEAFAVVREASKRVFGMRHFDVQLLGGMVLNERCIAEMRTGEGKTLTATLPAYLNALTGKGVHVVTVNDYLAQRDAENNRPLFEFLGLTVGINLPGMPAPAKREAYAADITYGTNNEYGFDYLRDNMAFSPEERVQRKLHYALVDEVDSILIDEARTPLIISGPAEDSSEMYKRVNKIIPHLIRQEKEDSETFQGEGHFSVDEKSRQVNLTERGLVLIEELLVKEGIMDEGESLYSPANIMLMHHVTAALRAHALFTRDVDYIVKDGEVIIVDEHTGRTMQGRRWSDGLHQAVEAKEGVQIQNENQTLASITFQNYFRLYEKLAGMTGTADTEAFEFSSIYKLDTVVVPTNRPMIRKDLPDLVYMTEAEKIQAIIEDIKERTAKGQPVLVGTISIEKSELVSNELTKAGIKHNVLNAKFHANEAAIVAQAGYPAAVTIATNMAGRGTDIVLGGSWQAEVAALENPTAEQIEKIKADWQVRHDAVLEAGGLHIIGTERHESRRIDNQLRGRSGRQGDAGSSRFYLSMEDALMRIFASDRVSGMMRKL

[2] = Solubility observation in the inhibition assay; assay type: physicochemical; details: when approaching 100 µM

EcSecA, sequence (P10408 whole entry): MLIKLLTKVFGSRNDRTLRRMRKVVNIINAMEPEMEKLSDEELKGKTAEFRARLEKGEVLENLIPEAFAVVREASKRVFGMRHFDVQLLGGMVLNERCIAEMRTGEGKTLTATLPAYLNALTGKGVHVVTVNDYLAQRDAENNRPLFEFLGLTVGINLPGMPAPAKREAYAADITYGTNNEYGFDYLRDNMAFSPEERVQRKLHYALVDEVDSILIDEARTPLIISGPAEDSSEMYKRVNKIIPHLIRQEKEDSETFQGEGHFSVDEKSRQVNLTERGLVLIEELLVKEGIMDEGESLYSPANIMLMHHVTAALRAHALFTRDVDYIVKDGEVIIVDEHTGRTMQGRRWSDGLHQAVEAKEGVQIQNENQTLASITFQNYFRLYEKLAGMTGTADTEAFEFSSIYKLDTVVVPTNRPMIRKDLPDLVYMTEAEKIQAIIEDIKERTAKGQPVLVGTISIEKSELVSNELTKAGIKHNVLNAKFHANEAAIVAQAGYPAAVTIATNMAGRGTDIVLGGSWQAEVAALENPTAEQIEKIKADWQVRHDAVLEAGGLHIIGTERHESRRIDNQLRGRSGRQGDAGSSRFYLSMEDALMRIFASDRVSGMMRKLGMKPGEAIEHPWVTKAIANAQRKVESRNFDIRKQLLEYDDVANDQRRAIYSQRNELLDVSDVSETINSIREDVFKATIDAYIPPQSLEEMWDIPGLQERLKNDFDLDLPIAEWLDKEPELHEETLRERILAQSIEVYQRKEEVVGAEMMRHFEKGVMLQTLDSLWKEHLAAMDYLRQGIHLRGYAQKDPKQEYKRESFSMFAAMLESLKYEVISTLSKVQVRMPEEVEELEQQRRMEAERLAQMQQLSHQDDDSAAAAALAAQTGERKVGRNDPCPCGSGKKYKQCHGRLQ

Row | Compound | IC50 (EcSecA) [µM] | antimicrobial activity (MIC) against NR698 (leaky mutant NR698) | antimicrobial activity (MIC) against MC4100 [1] | IC50 (EcN68 SecA) [µM] | fold more potent than the hit compound(s) (EcN68 SecA) [fold] | solubility [2]
1 | N#Cc1c(-c2ccc(-c3ccccc3)cc2)nc(SCc2ccccc2)[nH]c1=O [17h, S-Benzyl-5-cyano-6-(biphenyl-4-yl)-2-thiouracil] | 60 | most potent inhibition effects | neither 17h nor 16h exhibited inhibition effects |  |  | 
2 | N#Cc1c(-c2ccc(-c3ccccc3)cc2)nc(SCc2ccc(CSC3=NC(=O)C(C#N)C(c4ccc(-c5ccccc5)cc4)=N3)cc2)[nH]c1=O (stereo not drawn) [16h, 2,2'-(α,α’-Xylene)bis(sulfanediyl)bis-(6-(biphenyl-4-yl)-5-cyano-4-oxopyrimidine)] |  | did not exhibit significantly antimicrobial activities | neither 17h nor 16h exhibited inhibition effects | 2 | 50 | 
3 | Cc1onc(-c2c(F)cccc2Cl)c1C(=O)Nc1ccc(Sc2ccccc2)nc1Sc1ccccc1 [compound 1] |  |  |  |  |  | started having solubility problems when approaching 100 µM
4 | N#Cc1c(-c2ccc(Br)cc2)nc(SCc2ccc(CSC3=NC(=O)C(C#N)C(c4ccc(Br)cc4)=N3)cc2)[nH]c1=O (stereo not drawn) [16g, 2,2'-(α,α’-Xylene)bis(sulfanediyl)bis-(6-(4-bromophenyl)-5-cyano-4-oxopyrimidine)] |  |  |  |  | 50 | 
